Test results taken from ChEMBL document CHEMBL1133697, “New selective and potent 5-HT(1B/1D) antagonists: chemistry and pharmacological evaluation of N-piperazinylphenyl biphenylcarboxamides and biphenylsulfonamides” (J Med Chem, 2000).

Tests used:
[1] = Partition coefficient (logD7.4); settings: octanol/water, pH 7.4
[2] = target: Sodium-dependent serotonin transporter (Homo sapiens, UniProt P31645); test: Inhibition of 5-hydroxytryptamine reuptake
[3] = pA2 value for the effect in RSV model.; format: functional
How it was run: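 Isolated rabbit saphenous vein segments were held in organ baths and given two cumulative sumatriptan concentration-response curves. The second curve was run after 60 min incubation with antagonist or vehicle. Apparent pA2 was derived from a single antagonist concentration in at least three preparations.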

[4] = target: 5-hydroxytryptamine receptor 1B (Rattus norvegicus, UniProt P28564); test: Inhibition affinity against 5-HT-1B receptor in rat frontal cortex using radio binding assay; format: tissue-based
[5] = target: Serotonin (5-HT) receptor (Homo sapiens) (UniProt P30939+P41595+Q13639+P28222+P46098+P08908+P28221+P28223+P28335+P28566+P34969+P50406+P47898+A5X5Y0+O95264+Q70Z44+Q8WXA8); test: 5-hydroxytryptamine level in K+ induced 5-hydroxytryptamine release in guinea pig cortex.; format: functional, tissue-based; settings: Cavia porcellus, target entry is the homologue from another species
How it was run: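 Guinea pig (male Dunkin-Hartley) cerebral cortex slices loaded with [3H]5-HT for 30 min, then superfused with oxygenated Krebs solution. Two 4-min 30 mM K+ pulses at 68 and 108 min (S1, S2). Sumatriptan 3 µM, alone or with test compound at 30 nM, 300 nM or 3 µM, given before and during S2. Tabulated value is at 300 nM, reported as % of control S2/S1 ratio; mean (SEM) of 3-4 determinations.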

[6] = Partition coefficient (logP); settings: octanol/water
[7] = target: T1, 5-hydroxytryptamine receptor 1A (Rattus norvegicus, UniProt P19327); test: Inhibition activity against 5-hydroxytryptamine 1A receptor in rat hippocampus membranes using radio binding assays; format: cell membranes, Membrane
T1 sequence (P19327 whole entry): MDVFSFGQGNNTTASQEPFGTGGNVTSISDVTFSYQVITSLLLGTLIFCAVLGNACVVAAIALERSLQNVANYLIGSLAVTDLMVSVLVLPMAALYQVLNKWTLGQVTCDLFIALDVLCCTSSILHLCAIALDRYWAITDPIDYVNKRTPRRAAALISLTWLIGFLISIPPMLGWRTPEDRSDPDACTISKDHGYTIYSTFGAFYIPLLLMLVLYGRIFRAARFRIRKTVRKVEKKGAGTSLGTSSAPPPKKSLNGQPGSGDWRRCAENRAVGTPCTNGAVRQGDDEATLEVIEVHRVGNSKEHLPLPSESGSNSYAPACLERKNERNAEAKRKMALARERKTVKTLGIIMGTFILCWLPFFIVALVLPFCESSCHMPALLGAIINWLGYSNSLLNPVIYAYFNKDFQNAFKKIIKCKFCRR
How it was run: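 Displacement of 0.5 nM [3H]8-OH-DPAT from 5-HT1A sites in rat hippocampal membranes, following a previously reported method. IC50 in nM, mean of at least 3 determinations ±SEM unless indicated otherwise.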

Sodium-dependent serotonin transporter, sequence (P31645 whole entry): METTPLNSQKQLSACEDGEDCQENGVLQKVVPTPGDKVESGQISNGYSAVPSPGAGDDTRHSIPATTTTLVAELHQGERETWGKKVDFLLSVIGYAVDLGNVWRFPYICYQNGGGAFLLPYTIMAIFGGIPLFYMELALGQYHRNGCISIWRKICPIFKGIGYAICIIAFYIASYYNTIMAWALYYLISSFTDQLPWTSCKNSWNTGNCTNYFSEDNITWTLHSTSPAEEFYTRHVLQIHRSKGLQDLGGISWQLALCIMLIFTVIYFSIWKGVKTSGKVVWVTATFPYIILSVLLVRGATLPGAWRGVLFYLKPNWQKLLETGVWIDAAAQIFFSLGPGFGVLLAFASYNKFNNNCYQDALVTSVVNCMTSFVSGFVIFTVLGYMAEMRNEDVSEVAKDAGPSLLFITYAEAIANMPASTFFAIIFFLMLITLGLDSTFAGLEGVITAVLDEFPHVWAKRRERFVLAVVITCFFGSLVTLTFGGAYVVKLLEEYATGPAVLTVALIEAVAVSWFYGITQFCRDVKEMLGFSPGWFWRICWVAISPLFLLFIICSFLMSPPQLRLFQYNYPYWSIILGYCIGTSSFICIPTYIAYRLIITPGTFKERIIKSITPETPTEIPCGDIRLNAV
5-hydroxytryptamine receptor 1B, sequence (P28564 whole entry): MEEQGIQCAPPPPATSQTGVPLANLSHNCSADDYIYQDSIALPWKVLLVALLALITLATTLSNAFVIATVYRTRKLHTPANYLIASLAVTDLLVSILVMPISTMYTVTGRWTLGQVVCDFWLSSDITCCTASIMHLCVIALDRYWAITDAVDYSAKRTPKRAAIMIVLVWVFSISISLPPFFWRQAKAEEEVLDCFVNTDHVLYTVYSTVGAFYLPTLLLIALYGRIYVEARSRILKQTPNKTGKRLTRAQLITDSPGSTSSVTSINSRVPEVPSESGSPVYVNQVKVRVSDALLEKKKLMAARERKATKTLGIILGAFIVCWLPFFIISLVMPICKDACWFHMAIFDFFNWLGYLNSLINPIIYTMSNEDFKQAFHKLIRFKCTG

Structure (SMILES)	logD [1]	IC50 [2]	pA2 [3]	IC50 [4]	Control [5]	logP [6]	IC50 [7]
Cc1nnc(-c2ccc(-c3ccc(C(=O)Nc4ccc(OS(C)(=O)=O)c(N5CCN(C)CC5)c4)cc3)c(C)c2)o1	2.96	3800 nM	8.3	70 nM	166%	3.38	7000 nM
Cc1nc(-c2ccc(-c3ccc(C(=O)N4CCc5cc6c(cc54)C4(CCN(C)CC4)CO6)cc3)c(C)c2)no1 [SB-224289]	4.64	4700 nM	7.4	2 nM	134%	6.29	
COc1ccc(NS(=O)(=O)c2ccc(-c3ccc(-c4nnc(C)o4)cc3C)cc2)cc1N1CCN(C)CC1	3.6	> 1000 nM	7	60 nM	155%	4.04	700 nM
Cc1nnc(-c2ccc(-c3ccc(C(=O)Nc4ccc(O)c(N5CCN(C)CC5)c4)cc3)c(C)c2)o1	3.12	4700 nM	8	6.3 nM	147%	3.54	> 100 nM
Cc1nc(-c2ccc(-c3ccc(C(=O)Nc4ccc(O)c(N5CCN(C)CC5)c4)cc3)c(C)c2)no1	3.91	> 1000 nM	7.3	7.3 nM	122%	4.33	> 1000 nM
COc1ccc(NC(=O)c2ccc(-c3ccc(C(N)=O)cc3C)cc2)cc1N1CCN(C)CC1	3.18	> 1000 nM	10	1.3 nM	162%	3.6	57 nM
COc1ccc(NC(=O)c2ccc(-c3ccc(-c4nnc(C)o4)cc3C)cc2)cc1N1CCN(C)CC1		> 1000 nM	9.1	0.93 nM	147%		> 1000 nM
COc1ccc(NC(=O)c2ccc(-c3ccc(-c4noc(C)n4)cc3C)cc2)cc1N1CCN(C)CC1 [GR-127935]	4.48	1000 nM	9.9	1.6 nM		4.9	425 nM
Cc1nc(-c2ccc(-c3ccc(C(=O)Nc4ccc(OCCF)c(N5CCN(C)CC5)c4)cc3)c(C)c2)no1	4.91	900 nM	8.3	10 nM	107%	5.33	5000 nM
COc1ccc(NC(=O)c2ccc(-c3ccc(C(=N)N)cc3C)cc2)cc1N1CCN(C)CC1	-0.35	407 nM	9.6	0.5 nM	155%	3.61	23 nM
Cc1nc(-c2ccc(-c3ccc(C(=O)Nc4ccc(OS(=O)(=O)C(F)(F)F)c(N5CCN(C)CC5)c4)cc3)c(C)c2)no1	5.64	> 1000 nM		700 nM		6.06	> 10000 nM
